Assays:
Histone deacetylase 5 = Histone deacetylase 5 (Homo sapiens, UniProt Q9UQL6); assay: Inhibition of recombinant full length human HDAC5 expressed in SF9 baculovirus using FAM- labelled acetylated peptide as substrate measured by Electrophoretic mobility shift assay
Histone deacetylase 6 = target: T1, Histone deacetylase 6 (Danio rerio, UniProt F8W4B7); assay: Inhibition of N-terminal 6 His-SUMO tagged Zebrafish HDAC6 CD2 domain expressed in Escherichia coli BL21(DE3) RILP pretreated for 10 mins before FITC-M344 addition and measured after 10 mins by fluorescence polarization competition assay
T1 sequence (F8W4B7 whole entry): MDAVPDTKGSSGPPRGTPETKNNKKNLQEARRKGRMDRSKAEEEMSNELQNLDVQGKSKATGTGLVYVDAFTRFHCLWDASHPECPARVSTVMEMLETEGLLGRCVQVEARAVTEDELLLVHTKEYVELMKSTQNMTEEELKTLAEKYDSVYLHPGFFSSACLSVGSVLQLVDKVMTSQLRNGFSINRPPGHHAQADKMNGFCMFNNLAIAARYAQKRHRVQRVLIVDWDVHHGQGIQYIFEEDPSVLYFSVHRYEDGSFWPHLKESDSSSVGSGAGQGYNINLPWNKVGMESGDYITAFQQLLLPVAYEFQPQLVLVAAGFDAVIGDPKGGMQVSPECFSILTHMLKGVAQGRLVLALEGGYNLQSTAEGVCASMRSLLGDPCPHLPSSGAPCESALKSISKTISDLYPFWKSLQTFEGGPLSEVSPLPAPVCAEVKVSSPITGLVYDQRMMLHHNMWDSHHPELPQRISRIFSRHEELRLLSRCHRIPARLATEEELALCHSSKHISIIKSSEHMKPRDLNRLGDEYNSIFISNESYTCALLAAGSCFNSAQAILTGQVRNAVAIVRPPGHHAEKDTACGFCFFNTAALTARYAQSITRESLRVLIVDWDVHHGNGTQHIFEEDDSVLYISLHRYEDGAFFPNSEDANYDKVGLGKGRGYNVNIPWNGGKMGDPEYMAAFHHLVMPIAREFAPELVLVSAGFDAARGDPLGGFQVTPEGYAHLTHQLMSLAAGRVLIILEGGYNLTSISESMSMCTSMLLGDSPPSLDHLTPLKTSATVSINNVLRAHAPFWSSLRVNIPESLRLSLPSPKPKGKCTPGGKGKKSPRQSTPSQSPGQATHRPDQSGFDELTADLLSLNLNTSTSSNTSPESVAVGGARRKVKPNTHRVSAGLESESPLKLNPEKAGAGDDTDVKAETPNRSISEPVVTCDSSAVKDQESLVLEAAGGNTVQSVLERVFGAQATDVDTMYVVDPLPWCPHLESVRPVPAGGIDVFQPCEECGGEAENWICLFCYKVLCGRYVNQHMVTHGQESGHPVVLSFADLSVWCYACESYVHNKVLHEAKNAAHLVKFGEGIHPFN

[1] = target: T2, Protein deacetylase HDAC6 (Homo sapiens, UniProt Q9UBN7); assay: Inhibition of HDAC6 in human HeLa cells assessed by deacetylation measured after 15 mins by ELISA; type: cell-based
T2 sequence (Q9UBN7 whole entry): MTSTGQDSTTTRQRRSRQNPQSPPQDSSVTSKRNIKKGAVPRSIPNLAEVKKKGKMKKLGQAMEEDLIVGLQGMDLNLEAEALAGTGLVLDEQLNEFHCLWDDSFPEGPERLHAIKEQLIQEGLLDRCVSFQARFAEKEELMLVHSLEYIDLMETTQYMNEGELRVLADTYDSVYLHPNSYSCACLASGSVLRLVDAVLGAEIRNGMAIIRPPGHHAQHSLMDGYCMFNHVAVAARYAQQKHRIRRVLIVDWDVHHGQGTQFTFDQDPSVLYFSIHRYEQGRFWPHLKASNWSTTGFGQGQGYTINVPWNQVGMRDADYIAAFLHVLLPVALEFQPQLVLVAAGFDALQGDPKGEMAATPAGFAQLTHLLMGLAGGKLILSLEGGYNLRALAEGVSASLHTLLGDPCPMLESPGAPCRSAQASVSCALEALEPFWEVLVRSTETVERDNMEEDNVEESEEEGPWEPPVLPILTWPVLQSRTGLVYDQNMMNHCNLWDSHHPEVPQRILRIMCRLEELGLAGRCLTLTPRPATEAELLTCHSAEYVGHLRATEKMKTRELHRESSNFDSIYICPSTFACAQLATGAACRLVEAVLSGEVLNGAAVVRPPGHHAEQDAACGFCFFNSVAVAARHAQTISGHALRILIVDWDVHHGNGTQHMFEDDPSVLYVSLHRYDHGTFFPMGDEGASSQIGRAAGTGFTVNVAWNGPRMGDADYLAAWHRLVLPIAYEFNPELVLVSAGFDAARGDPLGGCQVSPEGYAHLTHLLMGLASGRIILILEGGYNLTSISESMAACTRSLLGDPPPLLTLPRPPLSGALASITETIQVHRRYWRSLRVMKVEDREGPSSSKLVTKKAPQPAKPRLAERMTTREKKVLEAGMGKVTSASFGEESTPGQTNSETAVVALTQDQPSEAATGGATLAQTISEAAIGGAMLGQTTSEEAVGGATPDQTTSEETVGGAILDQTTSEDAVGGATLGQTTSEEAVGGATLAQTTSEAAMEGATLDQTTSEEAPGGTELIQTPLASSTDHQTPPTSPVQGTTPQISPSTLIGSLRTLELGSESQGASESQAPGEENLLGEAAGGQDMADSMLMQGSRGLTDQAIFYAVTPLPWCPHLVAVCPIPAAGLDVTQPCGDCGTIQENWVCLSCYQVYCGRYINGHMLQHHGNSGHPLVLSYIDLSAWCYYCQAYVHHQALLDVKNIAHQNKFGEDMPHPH
Method in brief: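 ELISA activity assay using HeLa-derived active HDAC6 coated on plates. A range of inhibitor concentrations was incubated with the enzyme, and deacetylation activity was monitored over time, with a 0.25 h read. The IC50 was taken from the inhibition profile.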

MV4-11 [2] = assay: Induction of apoptosis in human MV4-11 cells assessed as early apoptotic cells at 4 microM measured after 18 hrs by Annexin V/Propidium iodide stain based Flow cytometry assay (reference value: 1.7%); type: functional
MV4-11 [3] = assay: Induction of apoptosis in human MV4-11 cells assessed as early apoptotic cells at 0.25 microM measured after 18 hrs by Annexin V/Propidium iodide stain based Flow cytometry assay (reference value: 1.7%); type: functional
RPMI-8226 = assay: Cytotoxicity against human RPMI-8226 cells measured after 72 hrs by spectrophotometer method; type: functional, cell-based; conditions: RPMI-8226, 72 h
HUVEC = assay: Cytotoxicity against human HUVEC cells measured after 72 hrs by spectrophotometer method; type: cell-based
[4] = Glutathione reactivity at pH 7.4 assessed as compound remaining measured after 120 mins by LC-MS/MS method; type: physicochemical; conditions: glutathione solution, read-out: Stabilty
[5] = Intrinsic clearance in mouse hepatocytes assessed per 10^6 cells measured after 120 mins by LC/MS/MS method; type: ADME, cell-based, Hepatocyte; conditions: read-out: CLH
[6] = AUC (last) in CD1 mouse at 20 mg/kg, ip measured after 24 hrs by LC/MS/MS method; type: ADME, organism-based; design: route intraperitoneal, dose 20 mg/kg, time 24 hrs; conditions: in vivo

Sequence of Histone deacetylase 5 (Q9UQL6 whole entry, the tested form may be a part): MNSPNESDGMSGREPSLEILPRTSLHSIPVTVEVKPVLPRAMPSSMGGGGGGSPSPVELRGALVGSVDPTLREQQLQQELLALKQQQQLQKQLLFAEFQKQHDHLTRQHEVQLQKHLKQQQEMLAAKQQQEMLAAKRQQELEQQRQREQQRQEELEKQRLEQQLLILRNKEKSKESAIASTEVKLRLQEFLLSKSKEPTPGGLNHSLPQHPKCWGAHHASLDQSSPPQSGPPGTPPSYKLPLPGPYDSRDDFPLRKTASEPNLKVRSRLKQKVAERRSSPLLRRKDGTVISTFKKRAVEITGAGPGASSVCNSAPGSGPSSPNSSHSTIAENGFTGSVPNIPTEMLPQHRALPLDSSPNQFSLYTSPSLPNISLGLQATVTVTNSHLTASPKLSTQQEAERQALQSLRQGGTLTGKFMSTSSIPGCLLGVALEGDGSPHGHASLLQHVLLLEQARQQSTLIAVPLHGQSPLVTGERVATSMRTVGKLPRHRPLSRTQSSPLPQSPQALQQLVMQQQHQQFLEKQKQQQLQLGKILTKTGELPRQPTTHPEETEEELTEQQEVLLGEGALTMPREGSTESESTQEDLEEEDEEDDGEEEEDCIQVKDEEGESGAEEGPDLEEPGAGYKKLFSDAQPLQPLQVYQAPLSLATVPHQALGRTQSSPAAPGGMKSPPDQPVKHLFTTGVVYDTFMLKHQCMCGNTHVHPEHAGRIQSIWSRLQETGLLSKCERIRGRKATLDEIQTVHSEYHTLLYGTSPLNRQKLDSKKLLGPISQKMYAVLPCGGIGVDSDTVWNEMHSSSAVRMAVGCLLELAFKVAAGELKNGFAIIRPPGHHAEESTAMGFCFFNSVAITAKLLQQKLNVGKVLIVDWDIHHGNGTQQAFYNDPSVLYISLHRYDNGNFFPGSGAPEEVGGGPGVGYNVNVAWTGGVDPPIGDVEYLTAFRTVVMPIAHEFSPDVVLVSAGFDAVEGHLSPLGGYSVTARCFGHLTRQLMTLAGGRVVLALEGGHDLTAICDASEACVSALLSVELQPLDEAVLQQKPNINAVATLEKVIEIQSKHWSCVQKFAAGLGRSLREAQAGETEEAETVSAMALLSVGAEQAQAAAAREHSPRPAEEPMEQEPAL

- IC50 (Histone deacetylase 5): > 1000 nM
- IC50 (Histone deacetylase 6): 74 nM
- IC50 [1]: 590 nM
- remaining at 2 h [4]: 97.1%
- hepatocyte CLint [5]: 27.3 µL/min/1e6 cells
- AUC(0-t) at 24 h [6]: 190 ng·h/mL
Structure (SMILES): O=C(NO)c1ccc(CNC(=O)c2c(F)c(F)c(F)c(F)c2F)cc1
- Activity (MV4-11 [2]): 18%
- Activity (MV4-11 [3]): 1.69%
- IC50 (RPMI-8226): 4940 nM
- IC50 (HUVEC): 10300 nM
